Source: PubChem BioAssay (The Scripps Research Institute Molecular Screening Center)
COUP-TFII inh: NR2F2 transcriptional activity inhibitors, primary screen, cell-based, luciferase reporter, HEK293T, luminescence; AID 686940, 2013; COUP transcription factor 2 (Homo sapiens), P24468; 0.7% of 370,000 active; HEK293T NGFI-A luciferase reporter; inhibition, % at 8.6 µM;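 active = inhibition above a per-plate cutoff, mean inhibition of test wells between control levels plus 3 SD, cut at about 38% in these data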;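 also: cells cotransfected with COUP-TFII expression vector driving the NGFI-A reporter; 0% = median of COUP-TF2 test wells and 100% = reporter-only cells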
Target sequence (P24468 whole entry, looked up): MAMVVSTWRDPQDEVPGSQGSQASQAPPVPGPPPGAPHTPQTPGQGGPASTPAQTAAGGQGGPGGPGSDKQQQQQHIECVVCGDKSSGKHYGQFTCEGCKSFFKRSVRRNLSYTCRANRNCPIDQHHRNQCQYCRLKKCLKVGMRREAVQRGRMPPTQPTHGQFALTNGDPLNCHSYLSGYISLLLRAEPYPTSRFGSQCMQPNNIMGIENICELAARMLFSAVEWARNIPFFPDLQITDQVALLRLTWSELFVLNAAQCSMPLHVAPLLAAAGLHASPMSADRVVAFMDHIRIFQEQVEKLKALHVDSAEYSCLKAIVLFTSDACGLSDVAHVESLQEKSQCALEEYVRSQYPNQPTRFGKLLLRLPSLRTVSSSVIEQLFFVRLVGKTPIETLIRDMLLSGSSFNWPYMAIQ
NR2E3 ag-1: inhibitors of NR2E3-RetCOR corepressor binding, primary screen, NR2E3 agonist project, biochemical, TR-FRET, GST-NR2E3, biotin-RetCOR; 1536-well; inhibition of corepressor binding, % at 4.78 µM; 0.12% of 320,000 active; AID 2300, 2010;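 active = percent inhibition above the cutoff of mean plus 3 SD of all tested compounds, set per screening campaign, cut at about 20% in these data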;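 also: 0% = DMSO wells and 100% = biotin wells as full block of FRET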
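Material: NR2E3–RetCOR corepressor complex / Amount: 1.35 nM GST-NR2E3 / Medium: Tris pH 7.5 / Compound: single nominal compound dose of 4.8 µM / Incubation: 5 h at 4 °C / Technique: TR-FRET, Eu(K)-anti-GST donor, streptavidin-D2 acceptor, ex 340, em 617/671 nm / Read-out basis: percent loss of FRET ratio relative to control wells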
SMARCA2 act: SMARCA2 (BRM) function activators, primary screen, cell-based, luminescence, high throughput; activation, % at 9.1 µM; MG213 cells, MMTV-luciferase reporter, dexamethasone, overnight; AID 652017, 2013; 1% of 370,000 active; in the data active = activation above about 7.8%;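 also: 0% = vehicle wells and 100% = reference activator wells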
NR2E3 ag-2: NR2E3 agonists in two-hybrid cells, primary screen, cell-based, luminescence, CHO-S, Gal4-NCOR/VP16-NR2E3. 0.35% of 360,000 active. luciferase. Photoreceptor-specific nuclear receptor (Homo sapiens), Q9Y5X4. inhibition of corepressor binding, % at 3.98 µM. AID 602229, 2012;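 active = inhibition above the mean of all tested compounds plus 3 SD, cut at about 70% in these data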;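 also: 0% = DMSO with NR2E3 transfected cells and 100% = cells lacking NR2E3 construct; higher means lower luciferase signal from less NR2E3 corepressor binding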
GalR3 antag: GalR3 antagonists in HEK293 cells, primary screen, cell-based, fluorescence readout. Galanin receptor type 3 (Homo sapiens), O60755. HEK293 GalR3-CNG cAMP membrane potential fluorescence; galR3 body fused to GalR1 C-terminus. 0.44% of 360,000 active. inhibition, % at 3 µM;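 active = inhibition above the screen-wide average plus 3 SD, cut at about 13% in these data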;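 also: forskolin and galanin both at EC90 stimulate the cells; cAMP rise reported by CNG channel membrane potential dye signal; 0% = forskolin plus galanin with DMSO and 100% = forskolin alone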
SMARCA2 conf: SMARCA2 (BRM) function activators, confirmation, cell-based, luminescence, triplicate; 30% of 3,500 active; activation, % at 9.1 µM; MG213 cells, MMTV-luciferase with dexamethasone, overnight; MG213 cells expressing E1A, Rb sequestered; DMSO wells 0%, reference activator 100%; shares compounds with SMARCA2 act; AID 652260, 2013;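 active = activation above its plate's cutoff, the mean activation of tested wells plus 3 SD, cut at about 7.9% in these data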
GAL4-VP16 Luc: GAL4-VP16 luciferase reporter activation, counter-screen for SMARCA2 (BRM) activator project, cell-based, pG5luc, luminescence, high throughput | shares compounds with SMARCA2 act | HEK293 GAL4-VP16 pG5luc reporter; scaled: DMSO wells 0%, SAHA wells 100% | activation, % at 9.1 µM | 41% of 3,500 active;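 active = activation above the solvent-only control well mean plus 3 SD, averaged across control plates, cut at about 5.2% in these data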
An asterisk follows results filed as active; ! = a repeat was not active. This is a sample that favours compounds with a hit; in the whole collection about 2.2% have one here.

For COc1ccccc1-c1nn2c(-c3ccco3)nnc2s1 the results were COUP-TFII inh -45.4, NR2E3 ag-1 12.4, SMARCA2 act 14.6*, NR2E3 ag-2 -52.9, GalR3 antag -3.9, SMARCA2 conf 26.3* and GAL4-VP16 Luc 10.4*.
`CC(Cl)C(=O)N1CCC(C(=O)NCC2COc3ccccc3O2)CC1` (centres undefined) gave COUP-TFII inh -4.1 and SMARCA2 act -3.1.
O=C(Nc1ccc2c(c1)ncn2-c1ccccc1)c1ccco1 was read as COUP-TFII inh 0.5, NR2E3 ag-1 6.3, SMARCA2 act 10.9*, NR2E3 ag-2 -51.5, GalR3 antag -5.8, SMARCA2 conf 15.9* and GAL4-VP16 Luc 7.9*.
For COCCNc1nc2cc(-c3ccc(C)cc3)sc2c(=O)n1C the results were COUP-TFII inh -38.8, SMARCA2 act 9.0*, NR2E3 ag-2 -100.7, GalR3 antag -6.2, SMARCA2 conf 8.8* and GAL4-VP16 Luc 13.7*.
`CC(=O)Nc1ccc(NC(=O)c2ccc(C3SCC(=O)N3CCc3ccccc3)cc2)cc1` (centres undefined) gave COUP-TFII inh 20.5, NR2E3 ag-1 0.1, SMARCA2 act 3.5, NR2E3 ag-2 0.5 and GalR3 antag -1.3.
Screening CCn1cc(Br)c(C(=O)Nc2cccc(SC)c2)n1 returned COUP-TFII inh -10.4, NR2E3 ag-1 2.4, SMARCA2 act 8.0*, NR2E3 ag-2 -61.5, GalR3 antag -11.9, SMARCA2 conf 4.1 and GAL4-VP16 Luc 3.6.
`O=C(O)c1cc(-c2cccs2)nc2ccc(F)cc12` gave COUP-TFII inh -2.7, NR2E3 ag-1 4.5, SMARCA2 act -1.1, NR2E3 ag-2 -18.2 and GalR3 antag -4.0.
CCOC(=O)c1sc(-c2ccccc2)cc1N was read as COUP-TFII inh -69.3, NR2E3 ag-1 1.8, SMARCA2 act 9.0*, NR2E3 ag-2 -100.7, GalR3 antag -4.0, SMARCA2 conf 6.3 and GAL4-VP16 Luc 6.4*.
`C/C(N)=C(/C#N)C(=O)CSc1n[nH]c(-c2ccccc2Br)n1` gave COUP-TFII inh -16.9, NR2E3 ag-1 0.6, SMARCA2 act 8.6*!, NR2E3 ag-2 -49.9, GalR3 antag -4.6, SMARCA2 conf -1.0 and GAL4-VP16 Luc 1.1.
C=CCN1C(=O)[C@H](CC(=O)NCc2ccccc2)[C@@]2(C(=O)OCC)CCCC=C12 was read as COUP-TFII inh -8.0 and SMARCA2 act -1.2.
